From ChEMBL document CHEMBL4270642, “Boronic ester-linked macrocyclic lipopeptides as serine protease inhibitors targeting Escherichia coli type I signal peptidase” (Eur J Med Chem, 2018)
Converted amounts (≈) assume the structure as drawn.

Columns and labels:
[1] = target: Signal peptidase I (Escherichia coli K-12) (UniProt P00803); assay: Inhibition of Escherichia coli type 1 signal peptidase lepB assessed as residual activity at 5 uM preincubated for 10 mins followed by Dabcyl-VGGTATAYGAFSRPGLE-(EDANS)-OH substrate addition measured after 2 hrs by FRET based assay (reference value: 100%)
Sequence of Signal peptidase I (Escherichia coli K-12) (P00803 whole entry): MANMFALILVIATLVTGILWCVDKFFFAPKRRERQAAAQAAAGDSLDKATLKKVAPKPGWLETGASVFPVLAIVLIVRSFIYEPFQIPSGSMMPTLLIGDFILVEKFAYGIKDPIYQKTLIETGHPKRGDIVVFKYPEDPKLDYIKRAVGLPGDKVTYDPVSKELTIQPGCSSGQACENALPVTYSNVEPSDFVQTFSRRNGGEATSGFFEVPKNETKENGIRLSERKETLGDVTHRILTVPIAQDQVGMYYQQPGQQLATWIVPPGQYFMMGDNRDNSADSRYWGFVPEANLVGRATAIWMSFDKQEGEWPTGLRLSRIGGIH
How it was run: (§1)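 EcLepB (about 50 nM estimated) preincubated 10 min with compound. Reaction started with Dabcyl/EDANS FRET peptide at 8 µM final (Km 20 µM). Fluorescence followed continuously at 535 nm, 22 °C, for 2 h. Cleavage rates plotted against inhibitor concentration; IC50 from non-linear regression of sigmoidal dose-response curves.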

[2] = target: Signal peptidase I (Escherichia coli K-12) (UniProt P00803); assay: Inhibition of Escherichia coli type 1 signal peptidase lepB assessed as residual activity at 10 uM preincubated for 10 mins followed by Dabcyl-VGGTATAYGAFSRPGLE-(EDANS)-OH substrate addition measured after 2 hrs by FRET based assay (reference value: 100%); how it was run: as §1
[3] = target: Signal peptidase I (Escherichia coli K-12) (UniProt P00803); assay: Inhibition of Escherichia coli type 1 signal peptidase lepB assessed as residual activity at 2.5 uM preincubated for 10 mins followed by Dabcyl-VGGTATAYGAFSRPGLE-(EDANS)-OH substrate addition measured after 2 hrs by FRET based assay (reference value: 100%); how it was run: as §1
[4] = target: Signal peptidase I (Escherichia coli K-12) (UniProt P00803); assay: Inhibition of Escherichia coli type 1 signal peptidase lepB assessed as residual activity at 0.0781 uM preincubated for 10 mins followed by Dabcyl-VGGTATAYGAFSRPGLE-(EDANS)-OH substrate addition measured after 2 hrs by FRET based assay (reference value: 100%); how it was run: as §1
Escherichia coli [5] = assay: Antibacterial activity against tolC deficient Escherichia coli CH3130 after 16 to 20 hrs by broth microdilution method; type: functional
How it was run: (§2)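 Broth microdilution in cation-adjusted Mueller-Hinton II per EUCAST/CLSI; two-fold compound series 64 down to 0.25 µg/mL final. Inoculum from fresh colonies (non-selective agar, 18-24 h, 35 ± 2 °C), adjusted to 0.5 McFarland, diluted to about 5 × 10^5 CFU/mL final. Static incubation 16-20 h at 35 ± 2 °C; MIC read visually as complete growth inhibition against medium-only wells.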

Staphylococcus aureus = assay: Antibacterial activity against Staphylococcus aureus ATCC 29213 after 16 to 20 hrs by broth microdilution method; type: functional; how it was run: as §2
[6] = target: Signal peptidase I (Escherichia coli K-12) (UniProt P00803); assay: Inhibition of Escherichia coli type 1 signal peptidase lepB assessed as residual activity at 0.0024 uM preincubated for 10 mins followed by Dabcyl-VGGTATAYGAFSRPGLE-(EDANS)-OH substrate addition measured after 2 hrs by FRET based assay (reference value: 100%); how it was run: as §1
HepG2 = assay: Cytotoxicity against human HepG2 cells after 72 hrs by FMSA; type: cell-based; details: HepG2, 72 h
How it was run: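 HepG2 (ATCC) grown in EMEM with 10% FBS, pen/strep, 2 mM L-glutamine, used up to 20 passages. Seeded at 1000 cells/well, cultured overnight, then dosed acoustically from DMSO stocks. Eight two-fold dilutions in duplicate from top 64 or 32 µM; 72 h at 37 °C, 5% CO2. Fluorescein diacetate hydrolysis read at ex 485/em 530 nm; IC50 by non-linear regression.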

Escherichia coli [7] = assay: Antibacterial activity against Escherichia coli D22 CGSG 5163 harboring Ips mutant after 16 to 20 hrs by broth microdilution method; type: functional
How it was run: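 Broth microdilution in cation-adjusted Mueller-Hinton II broth, following EUCAST and CLSI guidelines. Two-fold series at final concentrations 64 down to 0.25 µg/mL, with medium-only and growth controls. Inoculum from fresh colonies (18-24 h, 35 °C ± 2 °C) adjusted to 0.5 McFarland, final ≈5 × 10^5 CFU/mL. Plates incubated unshaken 16-20 h at 35 °C ± 2 °C. MIC read visually as complete inhibition of growth.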

Acinetobacter baumannii = assay: Antibacterial activity against Acinetobacter baumannii ATCC 19606 after 16 to 20 hrs by broth microdilution method; type: functional; details: ATCC 19606 = CIP 70.34 = JCM 6841; how it was run: as §2
[8] = target: Signal peptidase I (Escherichia coli K-12) (UniProt P00803); assay: Inhibition of Escherichia coli type 1 signal peptidase lepB assessed as residual activity at 0.0049 uM preincubated for 10 mins followed by Dabcyl-VGGTATAYGAFSRPGLE-(EDANS)-OH substrate addition measured after 2 hrs by FRET based assay (reference value: 100%); how it was run: as §1
[9] = target: Signal peptidase I (Escherichia coli K-12) (UniProt P00803); assay: Inhibition of Escherichia coli type 1 signal peptidase lepB assessed as residual activity at 1.25 uM preincubated for 10 mins followed by Dabcyl-VGGTATAYGAFSRPGLE-(EDANS)-OH substrate addition measured after 2 hrs by FRET based assay (reference value: 100%); how it was run: as §1
[10] = target: Signal peptidase I (Escherichia coli K-12) (UniProt P00803); assay: Inhibition of Escherichia coli type 1 signal peptidase lepB assessed as residual activity at 0.625 uM preincubated for 10 mins followed by Dabcyl-VGGTATAYGAFSRPGLE-(EDANS)-OH substrate addition measured after 2 hrs by FRET based assay (reference value: 100%); how it was run: as §1
Pseudomonas aeruginosa [11] = assay: Antibacterial activity against Pseudomonas aeruginosa PAO1 after 16 to 20 hrs by broth microdilution method; type: functional; how it was run: as §2
[12] = target: Signal peptidase I (Escherichia coli K-12) (UniProt P00803); assay: Inhibition of Escherichia coli type 1 signal peptidase lepB assessed as residual activity at 0.0195 uM preincubated for 10 mins followed by Dabcyl-VGGTATAYGAFSRPGLE-(EDANS)-OH substrate addition measured after 2 hrs by FRET based assay (reference value: 100%); how it was run: as §1
Signal peptidase I = Signal peptidase I (Escherichia coli K-12, UniProt P00803); assay: Inhibition of Escherichia coli type 1 signal peptidase lepB preincubated for 10 mins followed by Dabcyl-VGGTATAYGAFSRPGLE-(EDANS)-OH substrate addition measured after 2 hrs by FRET based assay; how it was run: as §1
Sequence of Signal peptidase I (P00803 whole entry): as above

[13] = target: Signal peptidase I (Escherichia coli K-12) (UniProt P00803); assay: Inhibition of Escherichia coli type 1 signal peptidase lepB assessed as residual activity at 0.0391 uM preincubated for 10 mins followed by Dabcyl-VGGTATAYGAFSRPGLE-(EDANS)-OH substrate addition measured after 2 hrs by FRET based assay (reference value: 100%); how it was run: as §1
Pseudomonas aeruginosa [14] = assay: Antibacterial activity against efflux defective Pseudomonas aeruginosa PAO750 after 16 to 20 hrs by broth microdilution method; type: functional; how it was run: as §2
[15] = target: Signal peptidase I (Escherichia coli K-12) (UniProt P00803); assay: Inhibition of Escherichia coli type 1 signal peptidase lepB assessed as residual activity at 0.1563 uM preincubated for 10 mins followed by Dabcyl-VGGTATAYGAFSRPGLE-(EDANS)-OH substrate addition measured after 2 hrs by FRET based assay (reference value: 100%); how it was run: as §1
[16] = target: Signal peptidase I (Escherichia coli K-12) (UniProt P00803); assay: Inhibition of Escherichia coli type 1 signal peptidase lepB assessed as residual activity at 0.3125 uM preincubated for 10 mins followed by Dabcyl-VGGTATAYGAFSRPGLE-(EDANS)-OH substrate addition measured after 2 hrs by FRET based assay (reference value: 100%); how it was run: as §1
[17] = target: Signal peptidase I (Escherichia coli K-12) (UniProt P00803); assay: Inhibition of Escherichia coli type 1 signal peptidase lepB assessed as residual activity at 0.0012 uM preincubated for 10 mins followed by Dabcyl-VGGTATAYGAFSRPGLE-(EDANS)-OH substrate addition measured after 2 hrs by FRET based assay (reference value: 100%); how it was run: as §1
[18] = Hemolytic activity in human RBC at 100 uM after 45 mins by spectrophotometric method relative to control; type: ADME, cell-based, Erythrocyte; details: red blood cells (erythrocytes), read-out: Activity
How it was run: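 Heparinized human blood; red cells washed three times in Tyrode buffer pH 7.4. Compound at 100 µM final with 1% DMSO and 50% RBC, shaken (250 rpm) 45 min at 37 °C. Cells pelleted (1000 × g, 10 min); supernatant haemoglobin at 540 nm. Percent lysis relative to buffer-only and 2% Triton X-100 controls.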

Klebsiella pneumoniae = assay: Antibacterial activity against Klebsiella pneumoniae ATCC 13883 after 16 to 20 hrs by broth microdilution method; type: functional; how it was run: as §2
Escherichia coli [19] = assay: Antibacterial activity against Escherichia coli ATCC 25922 after 16 to 20 hrs by broth microdilution method; type: functional; how it was run: as §2
[20] = target: Signal peptidase I (Escherichia coli K-12) (UniProt P00803); assay: Inhibition of Escherichia coli type 1 signal peptidase lepB assessed as residual activity at 0.0098 uM preincubated for 10 mins followed by Dabcyl-VGGTATAYGAFSRPGLE-(EDANS)-OH substrate addition measured after 2 hrs by FRET based assay (reference value: 100%); how it was run: as §1

| SMILES | Activity [1] [%] | Activity [2] [%] | Activity [3] [%] | Activity [4] [%] | MIC (Escherichia coli [5]) [µg/mL] | MIC (Staphylococcus aureus) [µg/mL] | Activity [6] [%] | IC50 (HepG2) [nM] | MIC (Escherichia coli [7]) [µg/mL] | MIC (Acinetobacter baumannii) [µg/mL] | Activity [8] [%] | Activity [9] [%] | Activity [10] [%] | MIC (Pseudomonas aeruginosa [11]) [µg/mL] | Activity [12] [%] | IC50 (Signal peptidase I) [nM] | Activity [13] [%] | MIC (Pseudomonas aeruginosa [14]) [µg/mL] | Activity [15] [%] | Activity [16] [%] | further results |
| --- | --- | --- | --- | --- | --- | --- | --- | --- | --- | --- | --- | --- | --- | --- | --- | --- | --- | --- | --- | --- | --- |
| CCCCCCc1ccc(-c2nc3cc(C(=O)N[C@@H](CCCN)C(=O)N[C@H](C(=O)N[C@@H](C)C(=O)N[C@H]4Cc5cn(nn5)CCO[C@@H]5C[C@@H]6OB(O[C@@H]6C5)[C@H](C)NC4=O)[C@@H](C)O)ccc3[nH]2)cc1 | -0.1 | 6.3 | 2.8 | 16.5 | 16 (≈ 17.3 µM) | 4 (≈ 4.32 µM) | 92.8 | 24400 | 64 (≈ 69.1 µM) | 64 (≈ 69.1 µM) | 88.3 | 5.4 | 8.6 | > 64 | 63.2 | 29 | 40.6 | 64 (≈ 69.1 µM) | 7.2 | 6.8 | Activity [17]: 100%; hemolysis at 0.75 h, 100 µM [18]: 0.5%; MIC (Klebsiella pneumoniae): 64 µg/mL (≈ 69.1 µM); MIC (Escherichia coli [19]): > 64 µg/mL; Activity [20]: 86.3% |
| CCCCCCC#Cc1cncc(C(=O)N[C@@H](CCCN)C(=O)N[C@H](C(=O)N[C@@H](C)C(=O)N[C@H]2Cc3cn(nn3)CCO[C@@H]3C[C@@H]4OB(O[C@@H]4C3)[C@H](C)NC2=O)[C@@H](C)O)c1 | 2.3 | -1.2 | 8.2 | 26.8 | 64 (≈ 76.7 µM) | 32 (≈ 38.3 µM) | 93.6 | > 64000 | > 64 | > 64 | 91 | 7.9 | 13 | > 64 | 75.2 | 41 | 53.7 | > 64 | 10.6 | 13.4 | Activity [17]: 106%; hemolysis at 0.75 h, 100 µM [18]: 0.01%; MIC (Klebsiella pneumoniae): > 64 µg/mL; MIC (Escherichia coli [19]): > 64 µg/mL; Activity [20]: 82.7% |
| CCCCCCc1ccc(-c2c[nH]c3ccc(C(=O)N[C@@H](CCCN)C(=O)N[C@H](C(=O)N[C@@H](C)C(=O)N[C@H]4Cc5cn(nn5)CCO[C@@H]5C[C@@H]6OB(O[C@@H]6C5)[C@H](C)NC4=O)[C@@H](C)O)cc23)cc1 | -6.8 | -19.8 | 2.9 | 78.1 | 32 (≈ 34.6 µM) | 16 (≈ 17.3 µM) | 108 | 23700 | 16 (≈ 17.3 µM) | 64 (≈ 69.2 µM) | 99.5 | 8.1 | 20.4 | 64 (≈ 69.2 µM) | 101 | 225 | 94.2 | 64 (≈ 69.2 µM) | 58.5 | 42.8 | Activity [17]: 106%; hemolysis at 0.75 h, 100 µM [18]: 2.8%; MIC (Klebsiella pneumoniae): 64 µg/mL (≈ 69.2 µM); MIC (Escherichia coli [19]): 32 µg/mL (≈ 34.6 µM); Activity [20]: 98.5% |
